hERG protect – hERG (human) protection from proarrhythmic block; CHO-hERG, FluxOR thallium flux, dofetilide IC70 present; activation (rescue from dofetilide block), less the hit threshold, % at 10 µM; 310,000 tested, 0.51% active; AID 1511;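 active means activation above the mean of controls blocked by dofetilide plus 5 SD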;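 further: thallium influx through hERG after potassium depolarization seen as dye fluorescence rise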
KCNK3 block – human KCNK3 channel inhibition, primary screen. O14649. CHO-KCNK3 thallium flux, FluxOR fluorescence; hits give low values. B-score at 10 µM. 340,000 tested, 0.84% active. AID 602410;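 active means B-score under library mean minus 4 SD, starting fluorescence ratio at most library mean plus 5 SD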;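 further: more negative B-score means stronger inhibition of thallium flux through KCNK3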
Target sequence (O14649 whole entry, looked up): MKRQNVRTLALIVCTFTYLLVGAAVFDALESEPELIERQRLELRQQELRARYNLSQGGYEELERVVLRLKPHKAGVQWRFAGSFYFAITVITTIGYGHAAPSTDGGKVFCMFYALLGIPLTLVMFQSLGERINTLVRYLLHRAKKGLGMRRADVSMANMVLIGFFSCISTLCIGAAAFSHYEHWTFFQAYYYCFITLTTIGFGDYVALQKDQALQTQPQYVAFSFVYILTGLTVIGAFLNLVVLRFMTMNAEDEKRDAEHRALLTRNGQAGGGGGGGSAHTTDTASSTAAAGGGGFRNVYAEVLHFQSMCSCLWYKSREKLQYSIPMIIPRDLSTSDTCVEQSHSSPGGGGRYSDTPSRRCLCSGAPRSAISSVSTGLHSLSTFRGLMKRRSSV
KCNK9 inh – human KCNK9 channel inhibition; 310,000 tested, 1.2% active; B-score at 10 µM; HEK293 KCNK9, FluxOR thallium flux fluorescence; hits give low values; AID 488922; Q9NPC2;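 active means ratio B-score over 3 SD below the library mean, with starting fluorescence within 5 SD of its mean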;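 further: negative B-score means less thallium flux so channel inhibition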
Cl transport mod – modulators of human KCC2 chloride dependent transport. KCC2 cells, thallium flux FluoZin-2 fluorescence. B-score of Tl+ flux slope (higher = more flux/activation; lower = inhibition) at 10 µM. 190,000 tested, 2.2% active;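 active means thallium flux slope and its plate-corrected score both differing from the plate sample mean at a set confidence after two filtering rounds, in either direction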;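 further: slope of fluorescence scaled to starting intensity during 10 to 20 s after thallium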
KCNQ1 inh – blocks the human KCNQ1 potassium channel | P51787 | CHO-K1 KCNQ1, FluxOR thallium flux fluorescence; hits give high values | B-score at 10 µM | 310,000 tested, 1.3% active | AID 2642;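 active means compounds whose thallium flux B-score, printed positive for inhibition, exceeds three library SD while starting fluorescence stays within three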;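 further: channel opened by potassium depolarization with thallium stimulus after 20 min compound exposure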
KCNQ1 act – potentiators or activators of human KCNQ1 potassium channel | CHO-K1 KCNQ1, thallium flux FluxOR fluorescence; hits give high values | AID 2648 | B-score at 10 µM | 310,000 tested, 0.35% active;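 active means fluorescence ratio B-score, a plate-corrected score, at least three library SD, with initial intensity B-score within 5 SD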
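Doses: Single concentration per compound, DMSO matched to controls | Test system: KCNQ1-transfected CHO-K1 cells | Timing: 90 min dye loading and 20 min compound exposure, both at room temperature | Measured by: Kinetic FluxOR thallium fluorescence, 10-s 1-Hz baseline, 110-s post-stimulus read | Medium: Assay buffer with matched DMSO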
KCC2 sec1 – confirmation of human KCC2 transport modulators. shares compounds with Cl transport mod. HEK293-KCC2, thallium flux, FluoZin2 fluorescence; hits give high values. normalised thallium flux (F/F0 slope) at 10 µM. 3,700 tested, 15% active;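 active means thallium flux slope above the same plate's solvent-only control mean plus 3 SD; inconclusive means the two replicate wells disagree; inactive means no significant difference from solvent-only control wells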
KCC2 bumet counter – bumetanide-insensitive thallium flux in KCC2 cells with ouabain, counter-screen | shares compounds with Cl transport mod | HEK293-KCC2 + bumetanide/ouabain, thallium flux FluoZin2; hits give high values | normalized thallium flux at 10 µM | 3,700 tested, 49% active | AID 1714;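 active means thallium entry rate above the same plate's blocked-transporter control wells by more than 3 SD; inconclusive means the two repeat wells disagree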;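 further: raw slope of fluorescence over initial fluorescence between 10 and 20 s after thallium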
KCC2 sec2 – KCC2 (human) modulation, second secondary assay; AID 1715; HEK293-KCC2, thallium flux FluoZin2 fluorescence; actives lie on both sides; F/F0 rise rate, 10–20 s post-thallium; 3,700 tested, 23% active; normalized thallium flux at 10 µM; shares compounds with Cl transport mod;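 active means thallium flux slope more than 3 SD above or below the plate's solvent-only control mean, mostly below; inconclusive means the two repeat wells disagreed; inactive means no significant shift from solvent-only controls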;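 further: raw slope with 0.1% DMSO as baseline and bumetanide as block control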
HEK293 Tl flux – acts in parental HEK cells, KCC2 counter-screen; shares compounds with Cl transport mod; HEK293 parental cells, thallium flux FluoZin2, ouabain; baseline-ratio fluorescence slope, 10–20 s after thallium; thallium flux rate (normalised fluorescence) at 10 µM; 3,700 tested, 46% active;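 active means thallium flux rate significantly above the same plate's solvent-only control wells, beyond their mean plus 3 SD; inconclusive means the two replicate wells gave conflicting results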
KCC2 ouabain – confirmation of human KCC2 modulators with ouabain. shares compounds with Cl transport mod. HEK293-KCC2, thallium flux FluoZin2 fluorescence; bidirectional: low = inhibitor, high = activator. raw Tl+ flux slope (below DMSO = inhibition, above = activation) at 10 µM. 3,700 tested, 48% active;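 active means thallium flux slope beyond 3 SD from same-plate DMSO control mean in most replicates, usually higher, sometimes lower; inconclusive means repeat tests gave conflicting results; inactive means no significant difference from controls in most replicates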;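 further: slope of initial-normalized fluorescence between seconds 10 and 20 after thallium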
HEK293 Tl flux2 – parental HEK flux effect, counter-screen 2 | shares compounds with Cl transport mod | HEK293 parental, thallium flux FluoZin-2 fluorescence slope | thallium flux slope at 10 µM | 3,700 tested, 33% active;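 active means thallium flux slope above the same plate's solvent-control mean plus 3 SD in both duplicate wells; inconclusive means duplicate wells that disagreed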;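 further: run without ouabain in cells lacking the KCC2 cotransporter; slope of fluorescence scaled to its starting value between 10 and 20 s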
Starred values were filed as active, the others as inactive; i = inactive; ? = inconclusive; . = no result shown. In the library only some 4.1% were active in any assay of this set; here they are far more common.

SMILES	hERG protect	KCNK3 block	KCNK9 inh	Cl transport mod	KCNQ1 inh	KCNQ1 act	KCC2 sec1	KCC2 bumet counter	KCC2 sec2	HEK293 Tl flux	KCC2 ouabain	HEK293 Tl flux2
COc1ccc(C2NCCc3sccc32)cc1 (stereo not drawn)	-1	i	i	-0.71	i	i	.	.	.	.	.	.
O=C(O)CCn1c(-c2ccccc2)cc2ccccc21	-10	i	i	-6.4*	i	i	0.0066	0.007	0.028	0.007	0.013*	0.0096
CC(C)NCC(O)c1cc(O)cc(O)c1 (stereo not drawn)	-5	i	i	-2.8*	i	i	0.0069	0.0059*	0.029	?	0.018	0.012
O=C(NCC1CC1)c1onc(CSc2ccc(F)c(F)c2)c1C(=O)NCC1CC1	-10	i	i	.	i	i	.	.	.	.	.	.
Cc1cc(C(=O)NNC(=O)c2ccc(Cl)cc2)no1	-3	i	i	5.9*	i	i	0.011	0.016*	0.037	0.013*	0.027	0.012*
Cc1ccc(NC(=O)CSc2nccn2Cc2ccccc2)cc1C	-11	i	i	-3.1*	i	i	?	0.0042	0.029	0.0053*	0.02*	0.0092
CC(C)OCCCNC(=O)c1cc2c(s1)CS(=O)(=O)C2	-5	i	i	.	i	i	0.0088	0.0053	0.031	0.0079	0.018	0.01
Cc1cc(C(=O)CSc2nnc(-c3cccc(F)c3)n2N)c(C)n1Cc1ccc2c(c1)OCO2	-9	i	i	.	i	i	0.0075	0.004	0.029	0.007	0.019	0.01
CN(C=O)CP(=O)(O)CCN1CCCC1=O	.	.	.	0.017	.	.	.	.	.	.	.	.
COc1ccc(NC(=O)CN(Cc2ccccc2)S(C)(=O)=O)c(OC)c1	-12	i	i	0.024	i	i	.	.	.	.	.	.
O=C(Cc1csc(Nc2nc(=S)[nH]c3ccccc23)n1)NCCCN1CCN(c2ccccc2F)CC1	-15	i	i	20*	i	i	0.014*	0.051*	0.041*	0.039*	0.062*	0.016*
CCc1ccccc1NC(=O)C1CCCN1C(=O)NCc1ccccc1 (stereo not drawn)	-4	i	i	.	i	i	.	.	.	.	.	.
CCCc1cc(=O)[nH]c(SCC(=O)c2ccc3c(c2)NC(=O)CO3)n1	-13	i	i	11*	i	i	0.016	0.0041	0.029	0.0074	0.017	0.0095
CCCn1c(SCC(=O)N2CCN(C(=O)c3ccco3)CC2)nc2ccccc2c1=O	-13	i	i	0.13	i	i	.	.	.	.	.	.
CCCCNC(=S)N/N=C/c1ccccc1F	0	i	i	7.2*	i	i	0.011	0.038*	0.033	0.019*	?	0.012*
Cn1c(N=Nc2ccc(N3CCOCC3)cc2)[n+](C)c2ccccc21	0	i	i	0.28	i	i	.	.	.	.	.	.
CN(C)S(=O)(=O)c1ccc(C(=O)Nc2nnc(-c3cccs3)o2)cc1	-7	i	i	-0.31	i	i	.	.	.	.	.	.

High-throughput results from PubChem BioAssay.
